SENP1 inh – SENP1 (human) catalytic domain inhibition | Q9P0U3 | recombinant SENP1 catalytic domain, CyPet-SUMO1-YPet FRET cleavage | inhibition, % at 10 µM | hit rate 0.21% among 360,000;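 active means inhibition at least 30% at 10 µM, raw YFP signal under a set limit, fluorescence ratio 0.5 to 1.5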;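 further: 0% = enzyme with DMSO and 100% = no enzyme wells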
Target sequence (Q9P0U3 419-644 limits assumed): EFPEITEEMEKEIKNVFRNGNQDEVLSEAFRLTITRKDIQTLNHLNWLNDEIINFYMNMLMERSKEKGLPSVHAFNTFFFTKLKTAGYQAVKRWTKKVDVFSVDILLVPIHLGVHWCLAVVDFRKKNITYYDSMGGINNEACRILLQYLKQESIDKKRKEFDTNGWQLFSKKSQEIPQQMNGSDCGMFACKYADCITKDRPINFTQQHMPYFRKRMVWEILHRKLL
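Test system: recombinant human SENP1 catalytic domain, His6-tagged / Medium: pH 8 Tris buffer with EDTA, NaCl, BME, BSA, NP40, catalase / Also added: SUMO1 FRET substrate flanked by Cypet and Ypet, 25 nM / Times: 50 min reaction at room temperature / Signal: FRET, CFP and YFP emission / Control set: no-enzyme low control and enzyme-plus-DMSO high control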
iPSC survival up – enhancers of human iPSC single-cell survival. hiPSC single-cell survival, ATPlite luminescence; 100% = ROCK inhibitor wells, 0% = DMSO. survival enhancement, % at 20 µM. hit rate 0.044% among 360,000. AID 602274; in the data active means survival enhancement above about 18%;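 further: cells exposed to compounds for 16 hours before the ATP read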
Cardio protect – protects H9c2 cardiomyocytes from peroxide injury | protection from H2O2 cell death, % at 20 µM | hit rate 0.63% among 360,000 | H2O2 injury protection, ATPLite, 2 h | AID 588492;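 active means compounds giving at least 50% protection of heart cells from peroxide-induced death in the single-dose screen, raw or plate-pattern-corrected value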;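 further: 0% = DMSO wells with peroxide and 100% = DMSO wells without peroxide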
Arr AP2 block – human beta-arrestin and AP2 interaction inhibition. inhibition, % at 10 µM. FITC-arrestin peptide / GST-AP2 beads, flow cytometry; AP2 beta2 appendage carries R879A mutation. hit rate 0.31% among 340,000;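 active means inhibition above a set limit, near 3 SD of compounds lacking own fluorescence, cut at about 54% in these data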;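 further: plate controls were DMSO wells for no effect and 5 µM unlabelled arrestin peptide for full effect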
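system = GST-tagged AP2 beta2-adaptin appendage (R879A) on 4 µm glutathione beads | reagent = FITC-labelled arrestin peptide probe, 50 nM final | schedule = compound with beads 12 min RT, then probe 1 h RT | signal = HyperCyt-sampled flow cytometry, FL1 channel, ex 488/em 535 nm | read-out = percent response from loss of bead-bound FITC fluorescence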
NR3A LBD binder – modulates the human NR3A ligand-binding domain; NR3A LBD differential scanning fluorimetry, Tm shift; 0% = protein alone, 100% = glycine-bound protein; Tm shift relative to glycine control, % at 25 µM; hit rate 2.5% among 340,000; AID 1259313;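 active means melting temperature shift of at least 10% of the positive control shift, at one fixed dose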
FAS TE block – FAS thioesterase (human) inhibition; P49327; inhibition, % at 15 µM; recombinant FAS-TE, OMFH fluorogenic substrate, fluorescence endpoint; hit rate 0.67% among 360,000; AID 602261;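 active means compounds whose normalised, plate-corrected inhibition of enzyme fluorescence in the single-dose primary screen is 50% or more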;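 further: 0% = DMSO with enzyme and 100% = substrate without enzyme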
Numbers without * were called inactive; / = no result given. In the library only some 4% were active in any assay of this set; here they are far more common.

SMILES	SENP1 inh	iPSC survival up	Cardio protect	Arr AP2 block	NR3A LBD binder	FAS TE block
Oc1ccc2c(c1)c1ccccc1c1ncccc21	-1.0	-0.6	-6.5	-5.3	30.8*	9.8
CC(C)c1ccc2[nH]c(O)c(N=NC(=O)c3cccc(S(=O)(=O)Nc4ccc(Cl)cc4)c3)c2c1	2.6	-0.3	-2.3	51.0	43.0*	0.6
CCCc1ccc(C(C)NC(=S)NCc2ccc(F)cc2)cc1 (configuration not stated)	1.4	-0.3	-11.0	11.8	9.1	28.8
O=C1/C(=C/c2ccco2)CCc2ccccc21	-34.8	-2.5	-7.2	-3.3	14.4*	0.7
O=C(CCl)NC(Cc1ccccc1)C(=O)OCC(=O)c1ccc(-c2ccccc2)cc1 (configuration not stated)	-0.5	-1.4	-10.8	1.4	4.2	-2.2
O=S(=O)(c1cccc(Cl)c1)N1CCC(c2nc3ccccc3[nH]2)CC1	-2.1	-0.6	0.8	4.0	27.2*	0.0
COc1ccc(/C=N/NC(=S)Nc2cc(S(=O)(=O)N3CCOCC3)ccc2N2CCOCC2)cc1O	2.0	0.0	9.3	-1.3	-9.7	12.9
COc1ccc(CN2C(=O)c3ccccc3C2OC)cc1 (configuration not stated)	-0.8	0.4	1.6	-4.1	1.6	-0.6
CCOc1ccccc1/C=N/NC(=O)Cc1csc(Nc2cccc(C(F)(F)F)c2)n1	-5.0	-0.1	-29.3	-2.9	6.6	22.5
CC(C)c1ccc(NC(=O)Nc2nc(C(N)COCc3ccccc3)cs2)cc1 (configuration not stated)	-0.1	-2.6	-11.5	/	/	-36.5
CCOC(=O)c1ccc(NC(=O)c2ccc(NS(C)(=O)=O)cc2)cc1	0.1	-1.9	-13.3	7.2	15.9*	-7.9
O=[N+]([O-])c1ccc(N=Nc2ccc(O)c3ccccc23)cc1	-16.8	-1.9	-26.2	13.1	19.8*	-11.1
C[C@@H](C(=O)NC1CCN(Cc2ccccc2)CC1)N1C(=O)N2CCc3c([nH]c4ccccc34)[C@@]2(C)C1=O	-8.9	0.1	-4.8	-0.6	-0.5	2.8
COc1ccc(-c2nc3c(Cl)cc(C(F)(F)F)cn3c2Cc2ccsc2)cc1OC	-15.2	-0.3	/	/	/	20.9
CNc1nc(Nc2ccc(C)cc2C)c2sccc2n1	-0.4	-0.8	-6.4	/	/	-3.2
CCCCNC(=O)C[C@@H]1C[C@@]2(C(=O)OC)CCCCC=C2N(Cc2ccccc2)C1=O	3.3	0.2	/	/	/	-7.6
O=C(CCSCCC(=O)NN=Cc1ccccc1O)NN=Cc1ccccc1O	-10.8	3.0	57.9*	-7.8	-2.1	-0.2
COc1ccccc1-c1ccc(Nc2cccc(C(C)=O)c2)nn1	0.8	-0.5	10.1	2.4	11.1*	0.5
O=C(CN1CCOCC1)Nc1ccc(-c2nc3ccccc3[nH]2)cc1	-1.5	-0.6	-0.7	16.4	-6.8	-4.4
Cc1ccc(NS(=O)(=O)c2cc(NC(=O)c3cc4c(s3)CCCC4)ccc2C)c(C)c1	0.0	4.6	-4.7	5.6	24.7*	23.0
Oc1ccc(N=Nc2n[nH]c(-c3ccccc3)n2)cc1	2.8	-0.4	-8.2	-6.5	10.2*	-4.3
COc1cccc(NC(=O)/C=C/c2ccccc2[N+](=O)[O-])c1	1.1	-1.6	-3.1	1.2	26.8*	8.1
N#Cc1ccc(S(=O)(=O)N2CCCCC2c2cc(C(=O)NCc3ccccc3)no2)cc1 (configuration not stated)	1.8	1.0	8.0	/	/	-53.5
O=C(COC(=O)CCc1nc2ccccc2c(=O)[nH]1)NCc1ccc(F)cc1	-5.1	0.3	50.5*	-3.9	-0.9	-4.7
Cc1cc(C)cc(NC(=O)Cn2nnc(C(=O)NCc3ccccc3Cl)c2N)c1	-0.9	0.5	10.9	-3.4	0.1	1.8
CCn1c(/C=C/c2ccc(O)cc2)nc2ccccc2c1=O	37.0	2.3	6.1	35.0	1.1	-0.8
O=C(CNc1ccc2ccccc2c1)N/N=C/C=C/c1cccc([N+](=O)[O-])c1	-10.9	-1.3	-11.4	3.0	22.0*	4.6
Cc1ccc(NC(=O)c2cc(S(=O)(=O)NCCc3ccccc3)ccc2F)cc1Cl	2.9	8.7	-12.5	38.5	23.9*	24.9
Cc1ccc2nc(SCC(=O)N3N=C(c4cccs4)CC3c3ccc(F)cc3)nc(=O)n2c1 (configuration not stated)	-5.0	3.7	20.9	/	/	41.9

Screening data deposited in PubChem by several laboratories.
